M4 antag: human M4 muscarinic receptor antagonists, primary screen, CHO cells, Fluo-8 calcium fluorescence; Muscarinic acetylcholine receptor M4 (Homo sapiens), P08173; CHO-hM4 cells, ACh EC80; inhibition, % at 3 µM; 360,000 tested, 0.73% active; AID 624125, 2012;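 active = inhibition above its plate's cutoff, the mean inhibition of sample wells plus 3 SD, cut at about 27% in these data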;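 also: 0% = acetylcholine EC80 with DMSO and 100% = DMSO without agonist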
Target sequence (P08173 whole entry, looked up): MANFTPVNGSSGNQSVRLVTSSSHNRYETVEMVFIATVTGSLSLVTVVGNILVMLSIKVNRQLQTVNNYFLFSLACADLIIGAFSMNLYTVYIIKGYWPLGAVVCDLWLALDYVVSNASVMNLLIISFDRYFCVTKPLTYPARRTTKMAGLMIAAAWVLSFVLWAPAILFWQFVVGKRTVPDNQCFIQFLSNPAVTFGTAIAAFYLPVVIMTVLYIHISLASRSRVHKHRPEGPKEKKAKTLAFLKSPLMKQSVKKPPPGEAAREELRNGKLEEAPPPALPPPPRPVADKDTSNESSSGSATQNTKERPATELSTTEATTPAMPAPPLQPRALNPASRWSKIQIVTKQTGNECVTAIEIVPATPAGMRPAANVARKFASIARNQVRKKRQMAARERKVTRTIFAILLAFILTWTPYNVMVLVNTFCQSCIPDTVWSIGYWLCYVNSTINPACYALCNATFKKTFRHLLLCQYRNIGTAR
TAAR1 antag: human TAAR1 antagonists, primary screen, Fluo-8 calcium fluorescence, CHO RD-HGA16 cells; Trace amine-associated receptor 1 (Homo sapiens), Q96RJ0; antagonist; inhibition, % at 3 µM; 360,000 tested, 1.5% active; AID 624466, 2012;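 active = inhibition above a per-plate cutoff, the mean inhibition of test compounds on that plate plus 3 SD, cut at about 49% in these data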;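 also: 0% = DMSO plus EC80 beta-PEA response and 100% = DMSO alone without agonist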
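Material: RD-HGA16 CHO cells with stable hTAAR1 and Gα16; Dosing: single nominal final test compound concentration of 3 µM; Schedule: seeding 17-24 h prior, 75-min 37 °C, 30-min RT dye loading; Detection: kinetic Fluo-8 calcium fluorescence measurement; Measure: % inhibition from peak post-agonist over basal fluorescence ratio; Benchmarks: vehicle and agonist controls.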
TAAR1 ag: human TAAR1 agonists, primary screen, Fluo-8 calcium fluorescence, CHO RD-HGA16 cells; Trace amine-associated receptor 1 (Homo sapiens), Q96RJ0; vehicle wells 0%, saturating PEA agonist 100%; activation, % at 3 µM; 360,000 tested, 0.99% active;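 active = activation above the mean activation of all test compounds in the run plus 3 SD, cut at about 38% in these data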
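test system = CHO RD-HGA16 cells carrying human TAAR1 plus Gα16 | schedule = 17-24 h seeding, 75 min 37 °C dye, 30 min RT | compound dosing = 3 µM single concentration | control set = DMSO and PEA EC100 | replicates = n 1 | signal = Fluo-8 fluorescence, 5 s baseline then 140 s kinetic read | measure = percent activation vs PEA EC100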
CHRM4 PAM: human M4 muscarinic receptor positive allosteric modulators, primary screen, CHO-K1 cells, Fluo-8 calcium fluorescence | AID 624126, 2012 | activation, % at 3 µM | CHO-K1 hM4/Gqi5, ACh EC20; 0% = ACh EC20, 100% = maximal ACh | 360,000 tested, 0.4% active;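 active = activation above its plate's cutoff, the mean activation of sample wells plus 3 SD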
M4 ag: human M4 muscarinic receptor agonists, primary screen, CHO-K1 cells, Fluo-8 calcium fluorescence | Muscarinic acetylcholine receptor M4 (Homo sapiens), P08173 | CHO-K1 hM4/Gqi5; vehicle 0%, full acetylcholine response 100% | activation, % at 3 µM | 360,000 tested, 0.14% active;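 active = activation above the run mean over all test wells plus 3 SD, cut at about 32% in these data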;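 also: peak over basal fluorescence ratio per well then scaled between controls; 0% = DMSO wells and 100% = acetylcholine at EC100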
TAAR1 ag confirm: human TAAR1 agonists, retest of hits, confirmation, Fluo-8 calcium fluorescence, CHO RD-HGA16 cells. shares compounds with TAAR1 ag. scaled: DMSO 0%, maximal phenethylamine 100%. activation, % at 3 µM. 2,400 tested, 82% active. AID 651783, 2012;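 active = activation above a cutoff set at the run's mean compound activation plus 3 SD, cut at about 39% in these data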
Ga16 nonsel ag: nonselective calcium mobilization agonists, CHO-Ga16 cells, counter-screen for hTAAR1 agonist project, cell-based, fluorescence, CHO-Ga16 parental line | shares compounds with TAAR1 ag | Fluo-8 calcium fluorescence; normalized to maximal ATP response, DMSO zero | activation, % at 3 µM | 2,400 tested, 50% active;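 active = activation above the run cutoff, the mean activation over all tested wells plus 3 SD, cut at about 12% in these data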;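 also: 0% = DMSO wells and 100% = maximal ATP response on the peak over basal ratio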
TAAR1 desens: TAAR1 desensitization by agonist hits, confirmation, counter-screen for TAAR1 agonist project, cell-based, fluorescence, tachyphylaxis; CHO RD-HGA16 hTAAR1, Fluo-8 calcium, beta-PEA response inhibition; shares compounds with TAAR1 ag; inhibition, % at 3 µM; AID 651951, 2012; 2,400 tested, 46% active;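 active = inhibition above the run cutoff, the mean inhibition of all test compounds plus 3 SD, cut at about 49% in these data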;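 also: beta-PEA stimulus applied at its EC80; loss of beta-PEA calcium signal after compound pretreatment read as receptor desensitization; 0% = DMSO with beta-PEA at EC80 and 100% = DMSO alone without agonist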
Ga16 antag count: inhibition of ATP-evoked calcium response in CHO-Ga16 cells, counter-screen for TAAR1 agonist project, cell-based, fluorescence; shares compounds with TAAR1 ag; CHO-Ga16 ATP-induced calcium, Fluo-8 fluorescence; inhibition, % at 3 µM; 2,400 tested, 39% active; AID 651952, 2012;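 active = inhibition above the plate's mean compound inhibition plus 3 SD, computed per plate, cut at about 22% in these data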;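 also: 0% = EC80 ATP with DMSO and 100% = DMSO wells without ATP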
Active calls of the source: *; x = no result shown. An excerpt weighted towards active compounds, which were near 3% of everything screened.

SMILES | M4 antag | TAAR1 antag | TAAR1 ag | CHRM4 PAM | M4 ag | TAAR1 ag confirm | Ga16 nonsel ag | TAAR1 desens | Ga16 antag count
O=C(CSc1ccc(Cl)cc1)Nc1ccc(NC(=O)c2ccco2)cc1 | -2.2 | 3.9 | 1.5 | 11.9 | 2.4 | x | x | x | x
O=C(NCC1CCN(C(=O)C(=O)c2cc3ccccc3o2)CC1)c1cccnc1 | x | -2.3 | 0.4 | x | x | x | x | x | x
CCn1c(=O)c(C(=O)Nc2ncccc2C)c(O)c2ccccc21 | -2.4 | 13.1 | 58.9* | 2.1 | 1.7 | 25.0 | 12.1* | -9.5 | 4.9
C=CC[C@@H](CC(=O)N(CCO)Cc1ccccc1)C(=O)N[C@@H](COC(=O)[C@@H](CC=C)Cc1ccc(F)cc1)Cc1ccccc1 | -4.6 | 24.7 | 8.1 | 9.8 | 3.6 | x | x | x | x
Cc1ccc(C)c(NC(=S)N(C)CCc2ccccn2)c1 | -5.0 | -9.1 | 44.8* | 17.9* | 1.3 | 38.7* | -0.2 | -2.3 | -0.7
O=C(COc1ccccc1)NC(=S)Nc1cccc2cc(O)ccc12 | 3.1 | 44.6 | 71.9* | 1.1 | 11.2 | 67.2* | 24.2* | 49.3* | 29.2*
Cc1cc(=O)[nH]c(SCC(=O)N2CCCC(C)C2)n1 (stereo unspecified) | 3.2 | -10.1 | 75.4* | 4.4 | 1.0 | 38.7* | 0.9 | -8.1 | 2.3
Cn1c(CNC(=O)C2CCCCC2)cc2cc(Cl)ccc21 | 10.2 | 70.1* | 64.7* | 17.4* | 15.5 | 13.9 | 8.5 | 8.6 | 8.4
O=C(Nc1ccc(N2CCOCC2)cc1)Nc1ccc(Cl)c(Cl)c1 | 47.9* | 90.3* | 65.5* | -18.4 | 43.1* | 40.2* | 29.8* | 89.2* | 62.3*
Cc1cccc(NC(=O)c2ncn3c2C(=O)N[C@H](C)C3)c1 | -10.9 | -17.6 | 2.0 | 17.8 | 0.7 | x | x | x | x
O=C(NCC1CCCO1)c1ccc(Oc2ccc([N+](=O)[O-])cc2)cc1 (stereo unspecified) | 9.0 | 5.9 | 0.8 | -10.0 | 10.3 | x | x | x | x
O=C(CCN1CCCC1Cc1ccccc1)c1ccc2c(c1)OCCO2 (stereo unspecified) | 15.1 | 73.4* | 87.0* | -3.2 | 4.6 | 101.1* | 2.9 | 84.8* | 8.4
CCOc1ccc(NC(=O)N2CCC(c3ccc(C)cc3)C2)cc1 (stereo unspecified) | -0.2 | 38.1 | 51.0* | 7.0 | 1.4 | 6.6 | 3.5 | 11.2 | 10.2
Cc1ccc(S(=O)(=O)Cc2ccc(C(=O)N3CCc4ccccc4C3)o2)cc1 | 4.0 | 64.1* | 69.0* | -2.8 | 2.8 | 48.0* | 5.3 | 10.7 | 16.4
Cc1cc(C)nc(OC(C(=O)O)C(OCCc2ccccc2)(c2ccccc2)c2ccccc2)n1 (stereo unspecified) | -15.0 | 17.6 | 98.9* | -6.7 | -0.7 | 126.0* | 84.6* | 19.7 | 3.0
CCCCCc1c(-c2ccc(Br)cc2)ncn1CCc1ccccc1OC | -9.3 | 27.3 | 71.0* | -3.7 | 1.1 | 74.1* | 7.3 | 48.5 | 25.5*
